The nature of data set [1]: Partition coefficient, log D by HPLC. It counts as physicochemical. The note with it: octanol/water. In outline:
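logD by reversed-phase HPLC at 37 °C, calibrated with seven reference substances of known logD.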

The subject of data set [2] is Canis familiaris. The experiment in a line: Inhibition of pentagastrin-stimulated acid secretion in po dosed Beagle dog fistula model assessed as elevation of intragastric pH after 8 hrs. It counts as functional, organism-based. The following applies: Canis lupus familiaris. In outline: (§1)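 Surgically prepared fistula dogs; pentagastrin infused subcutaneously from 1 h after start of pH-metry over 22.5 h; drug or vehicle given orally in capsules 2.5 h after start; intragastric pH recorded continuously for 24 h with combined glass electrode and ambulatory pH meter; duration of pH >5 read from curves.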

Another data set addresses hERG (KCNH2) (Homo sapiens, UniProt Q12809). Kind of data set: Inhibition of human ERG expressed in CHO-K1 cells at 10 uM by whole-cell patch clamp technique. It counts as cell-based. The following applies: CHO-K1 cells that express human ERG. In outline:
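CHO-K1 cells stably transfected with hERG; whole-cell patch clamp recording of tail currents with test compound at 10 μM, three cells per compound; relative block of tail current amplitude given as arithmetic mean.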
In general terms: The patch-clamp technique gives a direct electrical read-out from membranes.

A short description of data set [3]: Inhibition of H+/K+ ATPase in hog gastric mucosa by malachite green based competitive binding assay. It counts as tissue-based, Sus scrofa. In outline:
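Hog gastric mucosa H+/K+-ATPase, isolated enzyme; competitive binding assay run at pH 7.4; pIC50 reported as geometric mean of 4-5 measurements.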

Data set [4] in a line: Dissociation constant, pKa at pH 2.0 to 11.0 by potentiometric cosolvent titration. It counts as physicochemical.
A further data set has as its system Gastric gland. Kind of data set: Inhibition of acid secretion in New Zealand White rabbit intact gastric glands assessed as [14C]dimethylaminopyridine accumulation by radioactivity. It counts as functional, tissue-based. The following applies: Oryctolagus cuniculus. In outline: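 Gastric glands isolated intact from New Zealand rabbits; cellular activity read as reduced accumulation of the weak base 14C-dimethylaminopyridine; pIC50 given as geometric mean of 4-5 determinations.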

For another data set, the system named is Rattus norvegicus. Kind of data set: Inhibition of pentagastrin-stimulated acid secretion in intraduodenally dosed perfused Sprague-Dawley rat Ghosh Schild model. It counts as functional. The note with it: intraduodenal.
The nature of data set [5]: Octanol/aqueous KCl distribution coefficient, log D at pH 7.4 by potentiometric titration. It counts as physicochemical. In outline:
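Octanol/aqueous KCl distribution coefficient from potentiometric titrations across pH 2.0-11.0 at 25 °C.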

Data set [6] relates to Canis familiaris. Kind of data set: Inhibition of pentagastrin-stimulated acid secretion in Beagle dog fistula model assessed as elevation of intragastric pH at 9 umol/kg, po after 8 hrs. It counts as functional, organism-based. The following applies: Canis lupus familiaris. In outline: as §1
Data set [7] can be described thus: Oral bioavailability in Beagle dog fistula model. The following applies: in vivo. It counts as ADME, organism-based, Canis lupus familiaris.
Data set [8] is described as follows: Clearance in Sprague-Dawley rat Ghosh Schild model. It counts as ADME, organism-based. The following applies: in vivo.
Data set [9] can be described thus: Oral bioavailability in Sprague-Dawley rat Ghosh Schild model. The following applies: in vivo. It counts as ADME, organism-based.
Data set [10] in a line: Clearance in Beagle dog fistula model. It counts as ADME, organism-based, Canis lupus familiaris. The note with it: in vivo.
The test system of data set [11] is Canis familiaris. Kind of data set: Inhibition of pentagastrin-stimulated acid secretion in po dosed Beagle dog fistula model assessed as elevation of intragastric pH after 2.5 hrs. It counts as functional, organism-based. The following applies: Canis lupus familiaris. A digest of the protocol: as §1
Data set [12] deals with Canis familiaris. Kind of data set: Inhibition of pentagastrin-stimulated acid secretion in po dosed Beagle dog fistula model assessed as elevation of intragastric pH after 2 hrs. The note with it: Canis lupus familiaris. It counts as functional, organism-based. In outline:
as §1

Data set [13] has as its system Canis familiaris. The experiment in a line: Inhibition of pentagastrin-stimulated acid secretion in po dosed Beagle dog fistula model assessed as elevation of intragastric pH. It counts as functional, organism-based. The following applies: Canis lupus familiaris. A digest of the protocol:
as §1

SMILES strings stand for the structures. The source made the active and inactive calls. The rule behind the calls is not given here.

hERG (KCNH2), sequence (Q12809 whole entry): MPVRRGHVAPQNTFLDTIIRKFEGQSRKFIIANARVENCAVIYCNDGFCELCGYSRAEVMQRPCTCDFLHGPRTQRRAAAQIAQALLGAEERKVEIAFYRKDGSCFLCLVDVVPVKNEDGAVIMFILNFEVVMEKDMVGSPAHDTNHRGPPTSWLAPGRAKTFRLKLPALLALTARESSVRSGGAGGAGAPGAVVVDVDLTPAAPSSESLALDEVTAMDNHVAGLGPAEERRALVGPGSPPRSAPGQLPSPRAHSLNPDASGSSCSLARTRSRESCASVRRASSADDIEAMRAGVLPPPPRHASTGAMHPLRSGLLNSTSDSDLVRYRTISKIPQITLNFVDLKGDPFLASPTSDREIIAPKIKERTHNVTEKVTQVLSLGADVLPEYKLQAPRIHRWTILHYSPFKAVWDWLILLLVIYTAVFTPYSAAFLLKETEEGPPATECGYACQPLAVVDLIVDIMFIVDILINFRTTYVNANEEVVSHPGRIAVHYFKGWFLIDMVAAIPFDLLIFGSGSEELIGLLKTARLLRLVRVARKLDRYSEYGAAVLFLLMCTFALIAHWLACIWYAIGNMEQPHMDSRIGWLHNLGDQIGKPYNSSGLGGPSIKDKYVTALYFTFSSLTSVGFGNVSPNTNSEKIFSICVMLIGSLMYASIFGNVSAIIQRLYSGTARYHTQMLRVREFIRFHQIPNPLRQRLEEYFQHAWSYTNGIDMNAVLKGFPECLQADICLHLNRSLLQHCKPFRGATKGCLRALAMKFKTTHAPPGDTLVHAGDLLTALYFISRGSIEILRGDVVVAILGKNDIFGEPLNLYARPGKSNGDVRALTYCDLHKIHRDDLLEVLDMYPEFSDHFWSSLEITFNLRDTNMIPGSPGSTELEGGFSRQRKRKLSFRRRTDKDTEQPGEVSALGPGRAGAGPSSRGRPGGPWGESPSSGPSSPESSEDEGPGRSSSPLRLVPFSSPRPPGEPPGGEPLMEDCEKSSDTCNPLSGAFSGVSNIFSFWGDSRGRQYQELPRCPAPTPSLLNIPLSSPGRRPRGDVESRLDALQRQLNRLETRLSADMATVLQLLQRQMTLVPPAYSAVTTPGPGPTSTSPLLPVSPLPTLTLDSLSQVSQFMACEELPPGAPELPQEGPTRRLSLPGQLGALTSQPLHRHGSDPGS

`CNC(=O)c1cc2c(nc(C)n2C)c2c1CC[C@@H](c1ccc(Cl)cc1C)O2`: the results for the logD in [1] and in data set [5] were 3.1 and 3.46, respectively. For the same compound, in the data set with Canis familiaris [2], the outcome was Active. At hERG (KCNH2), 10 µM produced 45% inhibition. The pIC50 (commonly −log10 of the IC50, conventionally taken in molar units) in [3] came to 4.9. The pKa (in general, the negative logarithm of the acid dissociation constant) in [4] (read-out: pKa) turned out to be 5.6. The IC50 (commonly the midpoint of a concentration-inhibition curve) in the data set with Gastric gland is 794 nM. In the data set with Rattus norvegicus, it took a dose of 0.15 µmol/kg to reach the 50% effect level (ED50).
For `Cc1ccccc1[C@@H]1CCc2c(C(=O)N(C)C)cc3c(nc(C)n3C)c2O1`, the log distribution coefficient (logD) – broadly, lipophilicity at a set pH, counting ionised and neutral species – in data set [1] is 2.8. The outcome in the data set on Canis familiaris [6] was Active. Besides, the figures for the bioavailability in data set [7] and in data set [9] were 72% and 64%, respectively. Moreover, the inhibition – broadly, the percentage by which the read-out fell short of the control – at 10 µM on hERG (KCNH2) turned out to be 33%. Besides, the clearance (in general, the rate of elimination divided by the concentration) in data set [8] was 21 mL/min/kg; in data set [10], 4.67 mL/min/kg. Besides, in data set [3], the negative logarithm of the IC50 (pIC50) came out at 5.3. Also, in data set [4], the pKa amounted to 5.68. Also, the concentration for half-maximal inhibition (IC50) in the data set with Gastric gland was 794 nM. Moreover, in the data set with Rattus norvegicus, the ED50 – broadly, the midpoint of the dose-response relation – amounted to 0.23 µmol/kg.
`CNC(=O)c1cc2c(nc(C)n2C)c2c1CC[C@@H](c1ccccc1C)O2`: in data set [1], the logD is 2.7. In addition, in the data set with Canis familiaris [11], the result was Active. Further, at hERG (KCNH2), at 10 µM the inhibition was 3%. The compound also registered a pIC50 in data set [3] of 5.1. The pKa in [4] worked out at 5.7. Also, the IC50 with Gastric gland was 2510 nM. Besides, in the data set on Rattus norvegicus, the 50% effect level (ED50) was put at a dose of 0.25 µmol/kg.
With `Cc1nc2c3c(c(C(=O)N(C)C)cc2n1C)CC[C@@H](c1ccc(Cl)cc1)O3`, the logD stood at 2.9 in data set [1] and 2.92 in data set [5]. Besides, testing at 10 µM on hERG (KCNH2) gave an inhibition of 84%. Besides, the result in the data set on Canis familiaris [12] and in the data set with Canis familiaris [13] was Active. This compound had a negative-log IC50 (pIC50) in data set [3] of 5.1. The pKa in data set [4] (read-out: pKa) worked out at 5.59. The half-inhibitory concentration (IC50) in the data set on Gastric gland is 398 nM. Also, the ED50 with Rattus norvegicus is 0.15 µmol/kg.

These data come from ChEMBL document CHEMBL1158548, “Tetrahydrochromenoimidazoles as potassium-competitive acid blockers (P-CABs): structure-activity relationship of their antisecretory properties and their affinity toward the hERG channel” (J Med Chem, 2010).
